{"source": "ChEMBL document CHEMBL1124408", "about": "“3-aminopyridazine derivatives with atypical antidepressant, serotonergic, and dopaminergic activities” (J Med Chem, 1989)", "format_in_all_cases": "functional", "key": {"[1]": {"test_system": "Mus musculus", "test": "Compound was tested for antidepressant activity against reserpine induced ptosis in mice after intraperitoneal administration.; value ranges from 2.2-2.4", "settings": "ip", "summary_of_the_method": "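Female CD1 mice (18-22 g) received the drug in distilled water/gum tragacanth ip at multiple doses (7-20 mice/dose), given together with reserpine (2 mg/kg iv). One hour later, palpebral ptosis (half or more of the lid closed) was scored all-or-none. Screening dose was at most 50% of the seizure threshold dose.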"}, "[2]": {"test_system": "Mus musculus", "test": "Ability to modify turning behavior of mice after intraperitoneal administration", "settings": "ip, read-out: MED", "summary_of_the_method": "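Female CD1 mice (25-30 g) were lesioned by stereotaxic injection of 6-OHDA (10 μg in 1 μL saline with 1 mg/mL ascorbic acid) into the right striatum under pentobarbitone (60 mg/kg ip). Seven days later, drug in distilled water/gum tragacanth was given ip at multiple doses (7-20 mice/dose). Ipsilateral turns were counted for 2 min starting 30 min post-dose.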"}, "[3]": {"test_system": "Mus musculus", "test": "Serotonergic activity was determined by measuring the potentiation of 5-hydroxytryptophan in mice upon ip administration", "summary_of_the_method": "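Drug was injected ip in distilled water/gum tragacanth to female CD1 mice (18-22 g) at multiple doses (7-20 mice/dose), 30 min before a threshold dose of L-5-HTP (200 mg/kg ip). Mice were held singly in small cages, and tremor was scored all-or-none over the 20 min after L-5-HTP.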"}}}
{"smiles": "CN(C)CCCN1c2ccccc2CCc2ccccc21", "note": "[IMIPRAMINE]", "values": [{"measurement": "ED50", "setting": "[1]", "result": 2.3, "unit": "mg/kg"}, {"measurement": "minimal effective dose", "setting": "[2]", "result": "> 20", "unit": "mg/kg"}, {"measurement": "ED50", "setting": "[3]", "result": "> 30", "unit": "mg/kg"}]}
